The experiment deals with E. coli V66 viability, colony formation, Hfr cross. The experiment can be described thus: E. coli V66 viability loss, concentration series, dose response, cytotoxicity control for AddAB inhibitor project, colony formation, Hfr recombination (AID 623917). The conditions noted are these: hits give low values. Summed up:
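Signal: colony counts on non-selective agar plates, CFU/mL; assay system: E. coli V66 recipient cells; compound: five doses, 0.03–100 µM; incubation: 1 h growth with compound, 1.5 h overall; benchmarks: DMSO control; medium: LB broth; evaluation: V66 CFU/mL as percent of DMSO control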

Molecules are shown by their SMILES. Active and inactive are the calls of the source.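 Rule for the calls: active = E. coli viability under 80% of the solvent control at every tested dose; inactive = viability of 80% or more at every tested dose.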

Regarding `CCn1cc(C(=O)O)c(=O)c2cnc(N3CCNCC3)nc21`, the viability was 90% (inactive).

With `CCn1cc(C(=O)O)c(=O)c2cnc(N3CCN(C(=S)Nc4cccc(C(F)(F)F)c4)CC3)nc21`, the viability is 100% (inactive).

Consider `C=CCn1c(Sc2ncc([N+](=O)[O-])s2)n[nH]c1=O`, for which the viability was 90% (inactive).

For the molecule `CCn1cc(C(=O)O)c(=O)c2cc(F)c(N3CCN(C(=S)Nc4cccc(C(F)(F)F)c4)CC3)cc21`, the viability was 12%.

As to `CCn1cc(C(=O)O)c(=O)c2cnc(N3CCN(C(=S)Nc4ccccc4C(F)(F)F)CC3)nc21`, the viability was 90% (inactive).

`O=C(NCc1cccnc1)c1ccc([N+](=O)[O-])o1`: the viability was 100% (inactive).

Regarding `O=C(Nc1ncccn1)c1ccc([N+](=O)[O-])o1`, the viability is 100% (inactive).

As for `CC1CCc2c(sc(NC(=O)c3ccc([N+](=O)[O-])o3)c2C#N)C1` (stereo not drawn), the viability is 90% (inactive).

The record behind these values is PubChem BioAssay AID623917 (The Scripps Research Institute Molecular Screening Center, 2012).
